Measurements taken from ChEMBL document CHEMBL3616464, “One-pot synthesis of podophyllotoxin-thiourea congeners by employing NH₂SO₃H/NaI: Anticancer activity, DNA topoisomerase-II inhibition, and apoptosis inducing agents” (Bioorg Med Chem Lett, 2015).
pIC50: −log10 of the molar value. Active and inactive are the calls of the source. The calls are words filed in the database; no cut-off is given here.

How the values were obtained:
A549 [1] = experiment: Cytotoxicity against human A549 cells after 48 hrs by MTT assay; format: functional, cell-based; conditions: A549, 48 h
DU-145 [2] = experiment: Cytotoxicity against human DU145 cells after 48 hrs by MTT assay; format: functional, cell-based; conditions: DU-145, 48 h
[3] = Cytotoxicity against human RWPE1 cells after 48 hrs by MTT assay; format: cell-based; conditions: RWPE-1, 48 h
LNCaP [4] = experiment: Cytotoxicity against human LNCAP cells after 48 hrs by MTT assay; format: functional, cell-based
[5] = Cytotoxicity against human HGC cells after 48 hrs by MTT assay; format: functional, cell-based
MDA-MB-231 [6] = experiment: Cytotoxicity against human MDA-MB-231 cells after 48 hrs by MTT assay; format: functional, cell-based; conditions: MDA-MB-231, 48 h
[7] = Therapeutic index, ratio of IC50 for human RWPE1 cells to IC50 for human DU145 cells; format: cell-based; conditions: RWPE1 cells versus DU145 cells, read-out: Ratio IC50
Summary of the method: (§1)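 Selectivity expressed as the fold by which the IC50 in normal prostate epithelial RWPE-1 cells exceeds the IC50 in the prostate cancer line (DU-145 or LNCaP).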

[8] = Therapeutic index, ratio of IC50 for human RWPE1 cells to IC50 for human LNCAP cells; format: cell-based; conditions: RWPE1 cells versus LNCAP cells, read-out: Ratio IC50; summary of the method: as §1
A549 [9] = experiment: Cytotoxicity against human A549 cells at 100 uM after 48 hrs by MTT assay; format: functional, cell-based
LNCaP [10] = experiment: Cytotoxicity against human LNCAP cells at 100 uM after 48 hrs by MTT assay; format: functional, cell-based
HGC = experiment: Cytotoxicity against human HGC cells at 100 uM after 48 hrs by MTT assay; format: functional, cell-based
MDA-MB-231 [11] = experiment: Cytotoxicity against human MDA-MB-231 cells at 100 uM after 48 hrs by MTT assay; format: functional, cell-based
DU-145 [12] = experiment: Cytotoxicity against human DU145 cells at 100 uM after 48 hrs by MTT assay; format: functional, cell-based
[13] = Cytotoxicity against human RWPE1 cells at 100 uM after 48 hrs by MTT assay; format: cell-based; conditions: rwpe-1, 48 h
[14] = biological target: DNA topoisomerase 2-alpha (Homo sapiens) (UniProt P11388); experiment: Inhibition of topoisomerase-2 (unknown origin) using kDNA assessed as increase of catenated kDNA level at 100 uM after 10 mins using ethidium bromide staining by agarose gel electrophoresis
Summary of the method: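 Drug-screening kit decatenation assay: catenated DNA incubated with topoisomerase II (5 units) and test agent, with etoposide as reference. Products were resolved by gel and visualised. Inhibition was judged by catenated DNA remaining in the wells, compared with nicked circular, relaxed circular or linear DNA forms.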

DNA topoisomerase 2-alpha (Homo sapiens), sequence (P11388 whole entry): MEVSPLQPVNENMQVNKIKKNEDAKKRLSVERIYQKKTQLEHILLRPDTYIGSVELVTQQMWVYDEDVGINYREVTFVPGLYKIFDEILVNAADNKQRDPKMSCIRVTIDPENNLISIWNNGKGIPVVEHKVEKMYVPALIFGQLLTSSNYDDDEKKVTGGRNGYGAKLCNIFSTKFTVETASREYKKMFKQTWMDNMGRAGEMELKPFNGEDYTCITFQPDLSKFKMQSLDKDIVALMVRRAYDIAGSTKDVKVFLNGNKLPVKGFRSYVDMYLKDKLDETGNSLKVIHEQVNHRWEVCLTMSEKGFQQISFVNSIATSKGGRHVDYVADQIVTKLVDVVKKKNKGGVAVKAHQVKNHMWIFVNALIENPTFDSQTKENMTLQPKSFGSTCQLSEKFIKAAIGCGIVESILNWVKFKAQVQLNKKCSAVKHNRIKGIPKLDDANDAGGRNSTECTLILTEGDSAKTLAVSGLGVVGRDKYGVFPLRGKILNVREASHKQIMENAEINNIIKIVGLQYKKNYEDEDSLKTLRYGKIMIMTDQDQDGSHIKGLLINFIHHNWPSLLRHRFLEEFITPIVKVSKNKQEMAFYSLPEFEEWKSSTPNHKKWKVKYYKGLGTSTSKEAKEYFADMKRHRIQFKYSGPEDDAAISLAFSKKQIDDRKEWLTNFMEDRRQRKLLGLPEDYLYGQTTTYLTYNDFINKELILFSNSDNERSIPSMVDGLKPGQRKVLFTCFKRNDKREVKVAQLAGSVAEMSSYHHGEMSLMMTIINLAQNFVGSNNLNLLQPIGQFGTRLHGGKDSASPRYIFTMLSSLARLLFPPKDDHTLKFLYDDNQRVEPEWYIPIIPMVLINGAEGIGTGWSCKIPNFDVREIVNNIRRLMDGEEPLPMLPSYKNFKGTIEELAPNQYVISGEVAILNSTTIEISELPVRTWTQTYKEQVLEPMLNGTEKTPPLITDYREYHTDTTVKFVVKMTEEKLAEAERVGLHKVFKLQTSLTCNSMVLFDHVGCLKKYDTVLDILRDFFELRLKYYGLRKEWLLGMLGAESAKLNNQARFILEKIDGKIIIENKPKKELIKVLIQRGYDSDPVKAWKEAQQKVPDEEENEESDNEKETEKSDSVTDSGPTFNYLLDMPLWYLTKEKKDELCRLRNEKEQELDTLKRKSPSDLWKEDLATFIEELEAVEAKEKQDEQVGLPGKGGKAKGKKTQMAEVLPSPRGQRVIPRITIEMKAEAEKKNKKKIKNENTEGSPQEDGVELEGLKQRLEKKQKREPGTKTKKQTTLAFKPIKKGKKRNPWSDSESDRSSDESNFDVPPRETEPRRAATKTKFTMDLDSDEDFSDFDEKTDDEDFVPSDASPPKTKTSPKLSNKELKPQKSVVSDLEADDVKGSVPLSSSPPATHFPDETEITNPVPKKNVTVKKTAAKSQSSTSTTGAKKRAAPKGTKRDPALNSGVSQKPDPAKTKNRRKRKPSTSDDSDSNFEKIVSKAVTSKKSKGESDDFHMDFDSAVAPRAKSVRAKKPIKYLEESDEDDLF

Compound | pIC50 (A549 [1]) | pIC50 (DU-145 [2]) | pIC50 [3] | pIC50 (LNCaP [4]) | pIC50 [5] | pIC50 (MDA-MB-231 [6]) | selectivity ratio [7] | selectivity ratio [8] | Activity (A549 [9]) | Activity (LNCaP [10]) | Activity (HGC) | Activity (MDA-MB-231 [11]) | Activity (DU-145 [12]) | Activity [13] | inhibition [14]
CCOC(=O)c1ccc(NC(=S)N[C@@H]2c3cc4c(cc3[C@@H](c3cc(OC)c(OC)c(OC)c3)[C@H]3C(=O)OC[C@@H]32)OCO4)cc1 | < 4.00 | 5.63 | 4.19 | 5.26 | 4.34 | < 4.00 | 27 | 11.6 | – | – | – | – | – | – | –
COc1cc([C@@H]2c3cc4c(cc3[C@H](O)[C@H]3COC(=O)[C@H]23)OCO4)cc(OC)c1OC [PODOFILOX] | 3.89 | – | – | – | – | – | – | – | – | – | – | – | – | – | –
COc1cc([C@@H]2c3cc4c(cc3[C@@H](NC(=S)Nc3ccc(Cl)c(Cl)c3)[C@H]3COC(=O)[C@H]23)OCO4)cc(OC)c1OC | – | 4.85 | < 4.00 | 4.70 | 4.06 | 4.93 | – | – | inactive | – | – | – | – | – | –
COc1ccc(NC(=S)N[C@@H]2c3cc4c(cc3[C@@H](c3cc(OC)c(OC)c(OC)c3)[C@H]3C(=O)OC[C@@H]32)OCO4)c([N+](=O)[O-])c1 | 4.45 | 4.91 | 4.11 | 4.59 | 4.48 | 4.40 | 6.4 | 3.1 | – | – | – | – | – | – | –
COc1cc([C@@H]2c3cc4c(cc3[C@@H](NC(=S)Nc3ccc(C(C)C)cc3)[C@H]3COC(=O)[C@H]23)OCO4)cc(OC)c1OC | 4.21 | 4.22 | < 4.00 | 4.07 | < 4.00 | < 4.00 | – | – | – | – | – | – | – | – | –
COc1ccc(NC(=S)N[C@@H]2c3cc4c(cc3[C@@H](c3cc(OC)c(OC)c(OC)c3)[C@H]3C(=O)OC[C@@H]32)OCO4)cc1OC | 4.18 | 4.23 | < 4.00 | < 4.00 | 4.63 | < 4.00 | – | – | – | – | – | – | – | – | –
COc1cc([C@@H]2c3cc4c(cc3[C@@H](NC(=S)Nc3ccccc3F)[C@H]3COC(=O)[C@H]23)OCO4)cc(OC)c1OC | – | 4.20 | < 4.00 | < 4.00 | 4.65 | < 4.00 | – | – | inactive | – | – | – | – | – | –
COc1cc(NC(=S)N[C@@H]2c3cc4c(cc3[C@@H](c3cc(OC)c(OC)c(OC)c3)[C@H]3C(=O)OC[C@@H]32)OCO4)ccc1[N+](=O)[O-] | – | – | – | – | – | – | – | – | inactive | inactive | inactive | inactive | inactive | Non-toxic | –
COc1cc([C@@H]2c3cc4c(cc3[C@@H](NC(=S)Nc3ccc([N+](=O)[O-])cc3)[C@H]3COC(=O)[C@H]23)OCO4)cc(OC)c1OC | 4.36 | 5.10 | 4.25 | 4.27 | 4.16 | 4.50 | 7.2 | – | – | – | – | – | – | – | –
COc1cc([C@@H]2c3cc4c(cc3[C@@H](O[C@@H]3O[C@@H]5CO[C@@H](C)O[C@H]5[C@H](O)[C@H]3O)[C@H]3COC(=O)[C@H]23)OCO4)cc(OC)c1O [ETOPOSIDE] | 4.41 | 5.28 | 4.56 | 4.30 | 4.96 | 4.31 | 5.3 | – | – | – | – | – | – | – | Active
COc1ccc(OC)c(NC(=S)N[C@@H]2c3cc4c(cc3[C@@H](c3cc(OC)c(OC)c(OC)c3)[C@H]3C(=O)OC[C@@H]32)OCO4)c1 | – | – | – | – | – | – | – | – | inactive | inactive | inactive | inactive | inactive | Non-toxic | –
COc1cc([C@@H]2c3cc4c(cc3[C@@H](NC(=S)Nc3ccc(C#N)cc3)[C@H]3COC(=O)[C@H]23)OCO4)cc(OC)c1OC | – | – | – | – | – | – | – | – | inactive | inactive | inactive | inactive | inactive | – | –
COc1cc([C@@H]2c3cc4c(cc3[C@@H](NC(=S)Nc3ccc(OCc5ccccc5)cc3)[C@H]3COC(=O)[C@H]23)OCO4)cc(OC)c1OC | – | – | – | – | – | – | – | – | inactive | inactive | inactive | inactive | inactive | Non-toxic | –
COc1cc([C@@H]2c3cc4c(cc3[C@@H](NC(=S)Nc3ccccc3C(F)(F)F)[C@H]3COC(=O)[C@H]23)OCO4)cc(OC)c1OC | < 4.00 | 5.63 | 4.35 | 4.89 | 4.07 | 4.07 | 19 | 3.4 | – | – | – | – | – | – | –
COc1cc([C@@H]2c3cc4c(cc3[C@@H](NC(=S)Nc3c(C)cc(C)cc3C)[C@H]3COC(=O)[C@H]23)OCO4)cc(OC)c1OC | – | 4.98 | 4.14 | 4.40 | 4.22 | 4.71 | 6.8 | 1.8 | inactive | – | – | – | – | – | –
COc1cc([C@@H]2c3cc4c(cc3[C@@H](NC(=S)Nc3ccc(C(F)(F)F)cc3)[C@H]3COC(=O)[C@H]23)OCO4)cc(OC)c1OC | 4.83 | 5.71 | 4.77 | 5.45 | 4.25 | 5.12 | 8.6 | 4.7 | – | – | – | – | – | – | Active
COc1cc([C@@H]2c3cc4c(cc3[C@@H](NC(=S)Nc3cccc(F)c3)[C@H]3COC(=O)[C@H]23)OCO4)cc(OC)c1OC | – | – | – | – | – | – | – | – | inactive | inactive | inactive | inactive | inactive | Non-toxic | –
COc1cc([C@@H]2c3cc4c(cc3[C@@H](NC(=S)Nc3ccc(F)cc3)[C@H]3COC(=O)[C@H]23)OCO4)cc(OC)c1OC | – | – | – | – | – | – | – | – | inactive | inactive | inactive | inactive | inactive | Non-toxic | –
COc1ccc(NC(=S)N[C@@H]2c3cc4c(cc3[C@@H](c3cc(OC)c(OC)c(OC)c3)[C@H]3C(=O)OC[C@@H]32)OCO4)c(OC)c1 | – | – | – | – | – | – | – | – | inactive | inactive | inactive | inactive | inactive | Non-toxic | –
COc1cc([N+](=O)[O-])ccc1NC(=S)N[C@@H]1c2cc3c(cc2[C@@H](c2cc(OC)c(OC)c(OC)c2)[C@H]2C(=O)OC[C@@H]21)OCO3 | – | – | – | – | – | – | – | – | inactive | inactive | inactive | inactive | inactive | Non-toxic | –
COc1cc([C@@H]2c3cc4c(cc3[C@@H](NC(=S)Nc3cccc(C(F)(F)F)c3)[C@H]3COC(=O)[C@H]23)OCO4)cc(OC)c1OC | – | 4.68 | < 4.00 | 4.65 | 4.89 | 4.75 | – | – | inactive | – | – | – | – | – | –
COc1cc(NC(=S)N[C@@H]2c3cc4c(cc3[C@@H](c3cc(OC)c(OC)c(OC)c3)[C@H]3C(=O)OC[C@@H]32)OCO4)cc(OC)c1 | – | – | – | – | – | – | – | – | inactive | inactive | inactive | inactive | inactive | Non-toxic | –
